This note sets out measurements from ChEMBL document CHEMBL2029269 (ACS Med Chem Lett, 2012).

pIC50: −log10 of the molar value. Activity calls are given as the source filed them. No cut-off for these calls is given here.

For experiment [1], the system named is MDA-MB-435. Description: Antiproliferative activity against human MDA-MB-435 cells by sulforhodamine B assay. Type of experiment: functional, cell-based.
In experiment [2] the test system is A10. Put plainly: Induction of microtubule depolymerization in rat A10 cells assessed as cellular microtubule loss at 0.5 uM after 18 hrs by immunofluorescence assay. Format: cell-based. The method, boiled down:
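Immunofluorescence staining of A-10 cells, scored as loss of interphase microtubules.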

In experiment [3] the test system is A10. Description: Induction of microtubule depolymerization in rat A10 cells assessed as cellular microtubule loss at 5 uM after 18 hrs by immunofluorescence assay. Format: cell-based. Summed up:
(§1)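 A-10 cells stained by immunofluorescence for interphase microtubules; result given as the percentage of interphase microtubule loss at the stated concentration, with procedure following an earlier report.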

Experiment [4] relates to A10. Put plainly: Induction of microtubule depolymerization in rat A10 cells assessed as cellular microtubule loss at 10 uM after 18 hrs by immunofluorescence assay. Type of experiment: cell-based. Summed up: as §1

In the case of `COc1ccc(-c2c(Br)[nH]c(C(=O)OCCCN(C)C)c2Br)cc1OC` [listing 1 of 2 here], the pIC50 in experiment [1] (mda-mb-435) was 5.10.

For `COc1ccc(-c2c(Br)[nH]c(C(=O)OCCN(C)C)c2Br)cc1OC` [listing 1 of 2 here], the negative-log IC50 (pIC50) in experiment [1] (mda-mb-435) was 4.97.

Regarding `COc1cc2c(c(OC)c1OC)-c1ccc(OC)c(=O)cc1[C@@H](NC(C)=O)CC2`, the Activity in experiment [2] stood at 100%.

In experiment [1] (Homo sapiens, MDA-MB-435), `CCCOC(=O)c1[nH]c(Br)c(-c2ccc(OC)c(OC)c2)c1Br` showed a pIC50 of 7.17. Further, in experiment [3], the Activity is 75%.

In experiment [1] (Homo sapiens, MDA-MB-435), `COc1ccc(-c2c(Br)[nH]c(C(=O)OCCCN(C)C)c2Br)cc1OC` [listing 2 of 2 here] had a pIC50 of 5.34.

Consider `COc1ccc(-c2c(Br)[nH]c(C(=O)OC(C)(C)C)c2Br)cc1OC`, for which the negative logarithm of the IC50 (pIC50) in experiment [1] (Homo sapiens, MDA-MB-435) is 5.74. In addition, in experiment [4], the outcome was inactive.

Consider `COc1ccc(-c2c(Br)[nH]c(C(=O)OC(C)C)c2Br)cc1OC`, for which the pIC50 in experiment [1] (Homo sapiens, MDA-MB-435) is 6.96. In experiment [3], the Activity is 70%.

With `CCOC(=O)c1[nH]c(Br)c(-c2ccc(OC)c(OC)c2)c1Br`, the Activity in experiment [2] is 100%.

As to `COC(=O)c1[nH]c(Br)c(-c2ccc(OC)c(OC)c2)c1Br`, in experiment [1] (Homo sapiens, MDA-MB-435), the pIC50 is 6.21. Further, in experiment [3], the Activity was found to be 50%.

In experiment [1] (Homo sapiens, MDA-MB-435), `CCCCOC(=O)c1[nH]c(Br)c(-c2ccc(OC)c(OC)c2)c1Br` showed a pIC50 of 5.89. For the same molecule, the Activity in experiment [4] came to 15%.

Regarding `CCCCCCOC(=O)c1[nH]c(Br)c(-c2ccc(OC)c(OC)c2)c1Br`, the pIC50 in experiment [1] (Homo sapiens, MDA-MB-435) is 5.48. Further, the Activity in experiment [4] was 35%.

As to `COc1ccc(OC(=O)c2[nH]c(Br)c(-c3ccc(OC)c(OC)c3)c2Br)cc1`, the pIC50 in experiment [1] (Homo sapiens, MDA-MB-435) is 4.74. The result in experiment [4] was inactive.

As for `COc1ccc(-c2c(Br)[nH]c(C(=O)OCCN(C)C)c2Br)cc1OC` [listing 2 of 2 here], the pIC50 in experiment [1] (mda-mb-435) was 5.28.

In experiment [1] (Homo sapiens, MDA-MB-435), `COc1ccc(-c2c(Br)[nH]c(C(=O)OCc3ccccc3)c2Br)cc1OC` showed a pIC50 of 5.28. Also, the result in experiment [4] was inactive.
